According to ChEMBL document CHEMBL1130140, “O6-(alkyl/aralkyl)guanosine and 2'-deoxyguanosine derivatives: synthesis and ability to enhance chloroethylnitrosourea antitumor action” (1997):

Columns and labels:
M4Beu cell line [1] = assay: Effective dose of compound associated with cystemustine (50 uM), required to reduce by 50% cell survival rate (M4Beu cells); assay type: functional; details: Homo sapiens, read-out: ED50 (the source's name)
Procedure, shortened: (§1)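 M4Beu cells were plated at 200 cells/dish and left to adhere 20 h. They were given compound at 0-400 µM (100 mM DMSO stock) for 4 h at 37 °C, then 50 µM cystemustine for 2 h at 37 °C, then grown 14 days. Methanol-fixed, crystal-violet-stained colonies (>50 cells) were counted. ED50 was read graphically from the concentration plot of survival decrease relative to cystemustine alone. Each dose ran ≥3 times in triplicate.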

M4Beu cell line [2] = assay: In vitro cytotoxicity against M4Beu cells when co-administered with 50 uM cystemustine.; assay type: functional; details: Homo sapiens, read-out: ED50 (the source's name); procedure, shortened: as §1
M4Beu cell line [3] = assay: In vitro cytotoxicity in M4Beu cells after 4 hr exposure to 300 uM.; assay type: functional, Homo sapiens
Procedure, shortened: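 Colony-forming assay: M4Beu cells plated at 200 cells/dish, allowed to adhere 20 h, then exposed 4 h at 37 °C to compound at 300 µM (from 100 mM DMSO stock) with no cystemustine step. Medium then replaced, cells grown 14 days, fixed in methanol, stained with crystal violet. Colonies >50 cells counted; survival as percent of untreated control; at least three experiments in triplicate.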

Row | SMILES | EC50 (M4Beu cell line [1]) [µM] | EC50 (M4Beu cell line [2]) [µM] | Cell survival (M4Beu cell line [3]) [%]
1 | CC(=O)Nc1nc(OCc2ccc(Br)cc2)c2ncn(C3OC(COC(C)=O)C(OC(C)=O)C3OC(C)=O)c2n1 (stereo not given) | 400 |  | 
2 | CC(=O)Nc1nc(OCc2ccc(I)cc2)c2ncn(C3CC(O)C(CO)O3)c2n1 (stereo not given) |  | 269 | 
3 | CC(=O)Nc1nc(OC(c2ccccc2)c2ccccc2)c2ncn(C3O[C@H](CO)[C@@H](O)[C@H]3O)c2n1 (stereo not given in full) |  | 400 | 
4 | CC(=O)Nc1nc(OCc2ccc(Br)cc2)c2ncn(C3CC(OC(C)=O)C(COC(C)=O)O3)c2n1 (stereo not given) |  | 216 | 
5 | CC(=O)Nc1nc(OCc2ccc(I)cc2)c2ncn(C3CC(OC(C)=O)C(COC(C)=O)O3)c2n1 (stereo not given) |  | 200 | 
6 | Nc1nc(OCc2ccc(I)cc2)c2ncn(C3O[C@H](CO)[C@@H](O)[C@H]3O)c2n1 (stereo not given in full) |  | 122 | 100
7 | CC(=O)Nc1nc(OCc2ccc(Br)cc2)c2ncn([C@H]3C[C@H](O)[C@@H](CO)O3)c2n1 |  | 211 | 
8 | Nc1nc(OCc2ccccc2)c2nc[nH]c2n1 [6-O-BENZYLGUANINE] |  | 2 | 110
